Test results from ChEMBL document CHEMBL4732199, “Potent and orally bioavailable CDK8 inhibitors: Design, synthesis, structure-activity relationship analysis and biological evaluation” (Eur J Med Chem, 2021).

Assays:
[1] = tested on: HCT-116; assay: Growth inhibition human HCT-116 cells after 72 hrs by resazurin or MTT assay; assay type: functional
Procedure, shortened: (§1)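 Tumour cell lines kept in RPMI-1640, DMEM or MEM with 10% FBS at 37 °C, 5% CO2, mycoplasma-free. Exposure lasted 72 h. Viability was read by MTT for adherent solid-tumour lines and by resazurin for suspension leukaemia lines. GI50 came from nonlinear regression, given as mean ± standard deviation of at least two replicates unless stated otherwise.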

[2] = Toxicity in BALB/c mouse assessed as increase in number of alveolar macrophages at 70 mg/kg, po administered once daily for 7 days and measured on day 15; assay type: organism-based; settings: in vivo, 168 h, time 7 day
[3] = Toxicity in BALB/c mouse assessed as macrophages at 70 mg/kg, po administered once daily for 7 days and measured on day 15 by flow cytometric analysis; assay type: organism-based; settings: in vivo, 168 h, time 7 day
[4] = Toxicity in BALB/c mouse assessed as pathological alterations in lung at 70 mg/kg, po administered once daily for 7 days and measured on day 15; assay type: organism-based; settings: in vivo, 168 h, time 7 day
[5] = tested on: A2780; assay: Growth inhibition human A2780 cells after 72 hrs by resazurin or MTT assay; assay type: functional; procedure, shortened: as §1
[6] = Toxicity in BALB/c mouse assessed as pathological alterations in left femora at 70 mg/kg, po administered once daily for 7 days and measured on day 15; assay type: organism-based; settings: in vivo, 168 h, time 7 day
[7] = AUC in Sprague-Dawley rat at 20 mg/kg, po measured up to 24 hrs by LC-MS/MS analysis; assay type: ADME, organism-based; set-up: route oral, dose 20 mg/kg, time <=24; settings: in vivo
[8] = Toxicity in BALB/c mouse assessed as monocytes at 70 mg/kg, po administered once daily for 7 days and measured on day 15 by flow cytometric analysis; assay type: organism-based; settings: in vivo, 168 h, time 7 day
[9] = Tmax in Sprague-Dawley rat at 5 mg/kg, iv measured up to 24 hrs by LC-MS/MS analysis; assay type: ADME, organism-based; settings: in vivo
[10] = Oral bioavailability in Sprague-Dawley rat at 20 mg/kg measured up to 24 hrs by LC-MS/MS analysis; assay type: ADME, organism-based; settings: in vivo
[11] = Cmax in Sprague-Dawley rat at 5 mg/kg, iv measured up to 24 hrs by LC-MS/MS analysis; assay type: ADME, organism-based; set-up: route intravenous, dose 5 mg/kg, time <=24; settings: in vivo
[12] = tested on: MDA-MB-453; assay: Growth inhibition human MDA-MB-453 cells after 72 hrs by resazurin or MTT assay; assay type: functional; procedure, shortened: as §1
[13] = Toxicity in BALB/c mouse assessed as dendritic cells at 70 mg/kg, po administered once daily for 7 days and measured on day 15 by flow cytometric analysis; assay type: organism-based; settings: in vivo, 168 h, time 7 day
[14] = tested on: T47D; assay: Growth inhibition human T47D cells after 72 hrs by resazurin or MTT assay; assay type: functional; procedure, shortened: as §1
[15] = Tmax in Sprague-Dawley rat at 20 mg/kg, po measured up to 24 hrs by LC-MS/MS analysis; assay type: ADME, organism-based; settings: in vivo
[16] = tested on: HL-60; assay: Growth inhibition human HL-60 cells after 72 hrs by resazurin or MTT assay; assay type: functional; procedure, shortened: as §1
[17] = biological target: Glycogen synthase kinase-3 alpha (Homo sapiens, UniProt P49840); assay: Inhibition of human GSKalpha S449A mutant (2 to 3nd residues) using YRRAAVPPSPSLSRHSSPHQS(p) EDEEE as substrate incubated for 40 mins in presence of [gamma-33P]-ATP by scintillation counting method
Sequence of Glycogen synthase kinase-3 alpha (P49840 whole entry): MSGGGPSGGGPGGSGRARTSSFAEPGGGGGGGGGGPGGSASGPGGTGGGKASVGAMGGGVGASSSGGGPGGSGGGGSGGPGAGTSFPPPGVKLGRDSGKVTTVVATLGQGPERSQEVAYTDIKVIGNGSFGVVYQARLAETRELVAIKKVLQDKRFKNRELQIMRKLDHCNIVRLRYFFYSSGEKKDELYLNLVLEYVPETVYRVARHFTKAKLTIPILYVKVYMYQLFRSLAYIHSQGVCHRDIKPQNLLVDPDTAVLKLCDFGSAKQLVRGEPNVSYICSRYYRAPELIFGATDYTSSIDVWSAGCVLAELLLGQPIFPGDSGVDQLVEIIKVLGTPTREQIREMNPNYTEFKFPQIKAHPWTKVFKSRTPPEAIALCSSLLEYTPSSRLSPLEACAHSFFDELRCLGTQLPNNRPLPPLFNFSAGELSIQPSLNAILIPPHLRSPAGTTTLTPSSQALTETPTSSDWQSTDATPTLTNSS
Procedure, shortened: (§2)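 Outsourced radioisotope (HotSpot) kinase assay run by a contract lab, with ATP at the kinase's Km(ATP). The IC50 was converted to an apparent Ki by the Cheng-Prusoff equation, Ki = IC50/(1+[ATP]/Km(ATP)), using the experimentally determined Km(ATP).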

[18] = Toxicity in BALB/c mouse assessed as vasculitis in blood vessels at 70 mg/kg, po administered once daily for 7 days and measured on day 15; assay type: organism-based; settings: in vivo, 168 h, time 7 day
[19] = tested on: HT-29; assay: Growth inhibition human HT-29 cells after 72 hrs by resazurin or MTT assay; assay type: functional; procedure, shortened: as §1
[20] = tested on: MCF7; assay: Growth inhibition human MCF7 cells after 72 hrs by resazurin or MTT assay; assay type: functional; procedure, shortened: as §1
[21] = biological target: Protein kinase C theta type (Homo sapiens, UniProt Q04759); assay: Inhibition of human full length PKCtheta using histone H1 as substrate incubated for 40 mins in presence of [gamma-33P]-ATP by scintillation counting method
Sequence of Protein kinase C theta type (Q04759 whole entry): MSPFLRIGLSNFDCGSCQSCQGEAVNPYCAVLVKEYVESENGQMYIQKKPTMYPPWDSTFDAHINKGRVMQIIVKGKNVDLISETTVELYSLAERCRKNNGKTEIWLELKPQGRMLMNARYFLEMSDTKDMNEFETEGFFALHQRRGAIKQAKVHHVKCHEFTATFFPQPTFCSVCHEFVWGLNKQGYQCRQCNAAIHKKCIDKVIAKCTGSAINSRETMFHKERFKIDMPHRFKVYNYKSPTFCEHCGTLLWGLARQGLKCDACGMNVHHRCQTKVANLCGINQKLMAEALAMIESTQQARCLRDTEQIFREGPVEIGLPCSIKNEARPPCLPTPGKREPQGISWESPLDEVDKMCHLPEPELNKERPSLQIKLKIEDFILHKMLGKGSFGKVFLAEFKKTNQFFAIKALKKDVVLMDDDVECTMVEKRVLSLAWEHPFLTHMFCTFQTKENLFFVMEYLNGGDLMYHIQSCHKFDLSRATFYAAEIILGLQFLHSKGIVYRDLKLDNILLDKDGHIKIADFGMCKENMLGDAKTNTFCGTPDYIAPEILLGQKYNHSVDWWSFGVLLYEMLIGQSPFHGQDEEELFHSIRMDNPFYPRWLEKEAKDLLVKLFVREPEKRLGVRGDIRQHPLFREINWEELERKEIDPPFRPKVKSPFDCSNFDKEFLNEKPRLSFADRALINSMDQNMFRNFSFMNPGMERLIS
Procedure, shortened: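 IC50 measured in a contracted radiometric kinase assay with ATP at the experimentally determined Km(ATP) of each kinase. Apparent Ki was derived by Cheng-Prusoff: Ki = IC50/(1+[ATP]/Km(ATP)).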

[22] = biological target: Glycogen synthase kinase-3 beta (Homo sapiens, UniProt P49841); assay: Inhibition of human GSKbeta H350L mutant (2 to 3nd residues) using YRRAAVPPSPSLSRHSSPHQS(p) EDEEE as substrate incubated for 40 mins in presence of [gamma-33P]-ATP by scintillation counting method; procedure, shortened: as §2
Sequence of Glycogen synthase kinase-3 beta (P49841 whole entry): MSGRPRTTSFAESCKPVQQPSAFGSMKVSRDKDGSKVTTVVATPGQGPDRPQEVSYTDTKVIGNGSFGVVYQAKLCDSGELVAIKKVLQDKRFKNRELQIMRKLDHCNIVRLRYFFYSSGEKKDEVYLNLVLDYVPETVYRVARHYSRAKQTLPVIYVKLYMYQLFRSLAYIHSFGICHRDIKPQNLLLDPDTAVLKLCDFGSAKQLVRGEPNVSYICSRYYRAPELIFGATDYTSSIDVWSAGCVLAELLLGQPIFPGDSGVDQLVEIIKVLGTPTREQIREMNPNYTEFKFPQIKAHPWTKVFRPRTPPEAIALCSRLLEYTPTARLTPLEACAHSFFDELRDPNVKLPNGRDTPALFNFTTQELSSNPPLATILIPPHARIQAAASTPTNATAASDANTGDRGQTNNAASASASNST

[23] = tested on: PANC-1; assay: Growth inhibition human PANC-1 cells after 72 hrs by resazurin or MTT assay; assay type: functional; procedure, shortened: as §1
[24] = tested on: MDA-MB-231; assay: Growth inhibition human MDA-MB-231 cells after 72 hrs by resazurin or MTT assay; assay type: functional; procedure, shortened: as §1
[25] = Effect on total STAT1 level in human MV4-11 cells at 1 to 5 times of GI50 concentration after 2 hrs by Western blot analysis; assay type: ADME, cell-based; settings: mv4-11, 2 h
[26] = Toxicity in BALB/c mouse assessed as neutrophils at 70 mg/kg, po administered once daily for 7 days and measured on day 15 by flow cytometric analysis; assay type: organism-based; settings: in vivo, 168 h, time 7 day
[27] = Half life in Sprague-Dawley rat at 5 mg/kg, iv measured up to 24 hrs by LC-MS/MS analysis; assay type: ADME, organism-based; settings: in vivo
[28] = Toxicity in BALB/c mouse assessed as increase in CD3-T cells at 70 mg/kg, po administered once daily for 7 days and measured on day 15 by flow cytometric analysis; assay type: organism-based; settings: in vivo, 168 h, time 7 day
[29] = Toxicity in BALB/c mouse assessed as interstitial pneumonitis in lung at 70 mg/kg, po administered once daily for 7 days and measured on day 15; assay type: organism-based; settings: in vivo, 168 h, time 7 day
[30] = Toxicity in BALB/c mouse assessed as infiltration of inflammatory cells at 70 mg/kg, po administered once daily for 7 days and measured on day 15; assay type: organism-based; settings: in vivo, 168 h, time 7 day
[31] = tested on: NB-4; assay: Growth inhibition human NB4 cells after 72 hrs by resazurin or MTT assay; assay type: functional; procedure, shortened: as §1
[32] = biological target: CDK8/Cyclin C (Homo sapiens, UniProt P49336); assay: Inhibition of CDK8/cyclin C (unknown origin) using RBER-IRStide as substrate incubated for 60 mins in presence of [gamma33P]ATP by scintillation counting method; assay type: protein-complex assay
Sequence of CDK8/Cyclin C (P49336 whole entry): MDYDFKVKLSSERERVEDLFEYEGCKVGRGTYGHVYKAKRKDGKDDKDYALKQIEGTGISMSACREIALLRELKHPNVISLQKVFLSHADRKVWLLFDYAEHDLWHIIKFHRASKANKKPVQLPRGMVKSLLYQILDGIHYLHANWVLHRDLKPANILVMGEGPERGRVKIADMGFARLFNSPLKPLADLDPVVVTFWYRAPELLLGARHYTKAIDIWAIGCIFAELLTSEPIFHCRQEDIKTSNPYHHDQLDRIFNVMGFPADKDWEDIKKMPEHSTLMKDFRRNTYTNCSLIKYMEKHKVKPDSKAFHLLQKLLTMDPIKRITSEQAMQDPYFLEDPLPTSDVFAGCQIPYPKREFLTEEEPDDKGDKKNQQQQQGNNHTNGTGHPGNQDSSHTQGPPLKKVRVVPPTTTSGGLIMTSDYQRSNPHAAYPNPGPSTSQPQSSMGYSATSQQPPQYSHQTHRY
Sequence of CDK8/Cyclin C (P24863 whole entry, further chain): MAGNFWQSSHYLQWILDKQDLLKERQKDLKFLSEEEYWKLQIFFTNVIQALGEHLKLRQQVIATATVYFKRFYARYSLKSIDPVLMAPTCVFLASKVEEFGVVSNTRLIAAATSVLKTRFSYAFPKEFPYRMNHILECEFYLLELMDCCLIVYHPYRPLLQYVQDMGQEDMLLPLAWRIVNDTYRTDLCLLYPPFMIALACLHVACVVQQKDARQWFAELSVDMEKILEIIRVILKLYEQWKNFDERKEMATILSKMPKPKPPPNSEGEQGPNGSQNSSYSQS

[33] = Growth inhibition human WI38 cells after 72 hrs by resazurin or MTT assay; assay type: cell-based; settings: WI-38 cells
[34] = Toxicity in BALB/c mouse assessed as destruction of vessel walls at 70 mg/kg, po administered once daily for 7 days and measured on day 15; assay type: organism-based; settings: in vivo, 168 h, time 7 day
[35] = Volume of distribution at steady state in Sprague-Dawley rat at 5 mg/kg, iv measured up to 24 hrs by LC-MS/MS analysis; assay type: ADME, organism-based; settings: in vivo, read-out: Vdss
[36] = AUC in Sprague-Dawley rat at 5 mg/kg, iv measured up to 24 hrs by LC-MS/MS analysis; assay type: ADME, organism-based; set-up: route intravenous, dose 5 mg/kg, time <=24; settings: in vivo
[37] = Growth inhibition human PL-21 cells after 72 hrs by resazurin or MTT assay; assay type: functional, PL21; procedure, shortened: as §1

In the case of `O=C1NCCC12CCN(c1c(Cl)cncc1-c1cc3ccccc3o1)CC2`, the GI50 [1] is reported as 40.6 µM, the Activity [2] is reported as “Non-Toxic” and the Activity [3] is reported as “Non-Toxic”. For the same compound, the Activity [4] was “Non-Toxic”, the GI50 [5] was 21.4 µM and the Activity [6] was “Non-Toxic”. For the same compound, the AUC at 24 h [7] was 14.6 µM·h, the Activity [8] was “Non-Toxic” and the Tmax [9] was 2.4 min. For the same compound, the bioavailability [10] was 38%, the Cmax [11] was 14.4 µM and the GI50 [12] was 23.3 µM. The Activity [13] was “Non-Toxic”, the GI50 [14] was 16.2 µM and the Tmax [15] was 165 min. The GI50 [16] was 35.3 µM, the Ki [17] was 0.013 µM and the Activity [18] was “Non-Toxic”. The GI50 [19] was 44.2 µM, the GI50 [20] was > 50 µM and the Ki [21] was 0.109 µM. For the same compound, the Ki [22] was 0.004 µM, the GI50 [23] was > 50 µM and the GI50 [24] was 40.7 µM. The Activity [25] was “Non-Toxic”, the Activity [26] was “Non-Toxic” and the half-life [27] was 54 min. The Activity [28] was “Toxic”, the Activity [29] was “Non-Toxic” and the Activity [30] was “Non-Toxic”. For the same compound, the GI50 [31] was 40.8 µM, the Ki [32] was 0.014 µM and the GI50 at 72 h [33] was 48.1 µM. The Activity [34] was “Non-Toxic”, the Vd [35] was 1.11 L/kg and the AUC at 24 h [36] was 9.7 µM·h. The GI50 [37] was 25.4 µM.

In the case of `Cn1cc(-c2ccc(-c3cncc(Cl)c3N3CCC4(CCNC4=O)CC3)cc2)cn1`, the GI50 [1] is reported as 46.2 µM, the Activity [2] is reported as “Toxic” and the Activity [3] is reported as “Non-Toxic”. The Activity [4] was “Toxic”, the GI50 [5] was 35.9 µM and the Activity [6] was “Toxic”. The AUC at 24 h [7] was 17.5 µM·h, the Activity [8] was “Non-Toxic” and the Tmax [9] was 4.2 min. It also gave a bioavailability [10] of 41%, a Cmax [11] of 10.6 µM and a GI50 [12] of 43.1 µM. For the same compound, the Activity [13] was “Non-Toxic”, the GI50 [14] was 15.1 µM and the Tmax [15] was 79.8 min. For the same compound, the GI50 [16] was > 50 µM, the Ki [17] was 0.231 µM and the Activity [18] was “Toxic”. The GI50 [19] was 48.6 µM, the GI50 [20] was > 50 µM and the Ki [21] was 0.061 µM. It also gave a Ki [22] of 0.345 µM, a GI50 [23] of 0.55 µM and a GI50 [24] of 29.9 µM. The Activity [25] was “Non-Toxic”, the Activity [26] was “Non-Toxic” and the half-life [27] was 64.8 min. For the same compound, the Activity [28] was “Toxic”, the Activity [29] was “Toxic” and the Activity [30] was “Toxic”. For the same compound, the GI50 [31] was > 50 µM, the Ki [32] was 0.009 µM and the GI50 at 72 h [33] was > 50 µM. For the same compound, the Activity [34] was “Toxic”, the Vd [35] was 1.38 L/kg and the AUC at 24 h [36] was 10.5 µM·h. The GI50 [37] was 13.8 µM.
